ChEMBL document CHEMBL3124750 (Bioorg Med Chem Lett, 2014)
pKi: −log10 of the molar value.

Legend:
[1] = tested on: Liver microsome; assay: Drug metabolism in rat liver microsomes assessed as retention time of hydroxylated M3 metabolite formation after 30 mins by LC-MS/MS analysis; format: ADME; conditions: 0.5 h
In short: (§1)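 Rat liver microsomes, 30 min incubation; metabolites detected by LC-MS and MS-MS. Chromatography: C18 column (2.1 x 150 mm, 5 µm), water/acetonitrile each with 0.05% formic acid, gradient 60:40 to 20:80 over 20 min, 200 µL/min; UV detection at 275 nm; retention times recorded.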

[2] = molecular target: Translocator protein (Rattus norvegicus, UniProt P16257); assay: Displacement of [3H]PK11195 from TSPO in rat heart membrane homogenates; format: cell membranes
Sequence of Translocator protein (P16257 whole entry, looked up): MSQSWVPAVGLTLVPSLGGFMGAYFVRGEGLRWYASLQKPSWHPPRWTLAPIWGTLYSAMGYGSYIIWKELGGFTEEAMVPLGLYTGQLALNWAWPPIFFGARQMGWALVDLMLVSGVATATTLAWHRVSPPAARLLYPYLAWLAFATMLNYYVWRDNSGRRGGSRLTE

[3] = Octanol-buffer partition coefficient, log D of the compound at pH 7.4 by HPLC method; format: physicochemical
In short: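 The HPLC retention time was converted to logD7.4 by calibration against known logD values of similar compounds. C18 column (4.6 x 20 mm, 3.5 µm); A: 5 mM MOPS/(CH3)4NOH pH 7.4; B: 5% MOPS/(CH3)4NOH (100 mM, pH 7.4) in 95% acetonitrile; gradient 98:2 to 0:100; 1.2 mL/min; 25 °C; detection at 254 nm.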

[4] = Displacement of [3H]flunitrazepam from CBR in rat cerebral cortex membrane homogenates; format: cell membranes
In short: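 Central benzodiazepine receptor counter-screen: competition against [3H]flunitrazepam (Kd = 2.1 nM, used at 0.4 nM) on rat cerebral cortex membrane homogenates; Ki values derived.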

[5] = tested on: Liver microsome; assay: Drug metabolism in rat liver microsomes assessed as retention time of dihydroxylated M4 metabolite formation after 30 mins by LC-MS/MS analysis; format: ADME; conditions: 0.5 h; in short: as §1
[6] = tested on: Liver microsome; assay: Drug metabolism in rat liver microsomes assessed as retention time of compound after 30 mins by LC-MS/MS analysis; format: ADME; conditions: 0.5 h; in short: as §1
[7] = tested on: Liver microsome; assay: Drug metabolism in rat liver microsomes assessed as retention time of hydroxylated M2 metabolite formation after 30 mins by LC-MS/MS analysis; format: ADME; conditions: 0.5 h; in short: as §1
[8] = tested on: Liver microsome; assay: Drug metabolism in rat liver microsomes assessed as retention time of deethylated M1 metabolite formation after 30 mins by LC-MS/MS analysis; format: ADME; conditions: 0.5 h; in short: as §1
[9] = tested on: Striatum; assay: Drug uptake in iv dosed AMPA lesioned Wistar rat brain striatum measured after 60 mins by MicroPET imaging analysis; format: ADME, organism-based; conditions: in vivo, 1 h
In short: (§2)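 MicroPET on anesthetized Wistar rats 7 days after AMPA injection into the right striatum. The [18F]-labelled tracer was given i.v.; uptake is expressed as percent injected dose per mL (% ID/mL) in the lesioned striatum or the contralateral area at 60 min.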

[10] = tested on: Striatum; assay: Ratio of drug level from ipsilateral to contralateral in Wistar rat administered as iv measured after 60 mins of postinjection by MicroPET imaging analysis; format: ADME, organism-based; conditions: in vivo, 1 h
In short: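 Anesthetized Wistar rats lesioned by AMPA injection into the right striatum 7 days earlier received the [18F] tracer i.v. for microPET. The ratio is bound tracer in the lesion divided by bound tracer in the contralateral side at 60 min post-injection.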

[11] = tested on: Striatum; assay: Drug uptake in iv dosed AMPA lesioned Wistar rat brain contralateral side of striatum measured after 60 mins by MicroPET imaging analysis; format: ADME, organism-based; conditions: in vivo, 1 h; in short: as §2

Row | Retention_time [1] [min] | pKi [2] | logD [3] | pKi [4] | Retention_time [5] [min] | Retention_time [6] [min] | Retention_time [7] [min] | Retention_time [8] [min] | Drug uptake [9] [%ID/ml] | Ratio [10] | Drug uptake [11] [%ID/ml] | SMILES
1 | 10.01 | 9.13 | 3.67 | < 6.00 | 5.89 | 15.81 | 11.19 | 11.68 | – | – | – | CCN(CC)C(=O)Cc1c(-c2ccc(C#CCCF)cc2)nn2c(C)cc(C)nc12
2 | – | – | – | – | – | – | – | – | 0.24 | 4.62 | 0.05 | CCN(CC)C(=O)Cc1c(-c2ccc(C#CCCC[18F])cc2)nn2c(C)cc(C)nc12
3 | – | 9.27 | 3.61 | < 6.00 | – | 15.66 | 11 | 11.41 | – | – | – | CCN(CC)C(=O)Cc1c(-c2ccc(C#CCF)cc2)nn2c(C)cc(C)nc12
4 | – | – | 2.89 | < 6.00 | – | – | – | – | – | – | – | CCN(CC)C(=O)Cc1c(-c2ccc(OCCF)cc2)nn2c(C)cc(C)nc12 [DPA-714]
5 | – | – | – | – | – | – | – | – | 0.3 | – | 0.08 | CCN(CC)C(=O)Cc1c(-c2ccc(OCC[18F])cc2)nn2c(C)cc(C)nc12 [DPA-714 F-18]
6 | – | – | – | – | – | – | – | – | – | 1.65 | – | CCC(C)N([11CH3])C(=O)c1cc2ccccc2c(-c2ccccc2Cl)n1 (stereo not drawn)
7 | 8.92 | 9.46 | 4.06 | < 6.00 | 3.43 | 17.05 | 11.37 | 12.08 | – | – | – | CCN(CC)C(=O)Cc1c(-c2ccc(C#CCCCF)cc2)nn2c(C)cc(C)nc12
8 | 10.01 | 9.10 | 4.35 | < 6.00 | 5.89 | 15.81 | 11.19 | 11.68 | – | – | – | CCN(CC)C(=O)Cc1c(-c2ccc(C#CCCCCF)cc2)nn2c(C)cc(C)nc12
